Measured values reported in ChEMBL document CHEMBL4145521, “Regioselective synthesis of 3,4-diaryl-5-unsubstituted isoxazoles, analogues of natural cytostatic combretastatin A4” (Eur J Med Chem, 2018).

What was measured:
Assay type in all cases: functional
Paracentrotus lividus = assay: Antimitotic activity against Paracentrotus lividus embryo assessed as cleavage arrest measured at 5.5 hrs post fertilization by light microscopy
Method in brief: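 Sea urchin eggs were fertilized with diluted sperm and cultured at room temperature in filtered seawater with paddle agitation (60 rpm), at up to 2000 embryos/mL. The effective threshold concentration causing cleavage alteration, death before hatching or full mitotic arrest was scored in duplicate.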

EKVX [1] = assay: Cytotoxicity against human EKVX cells assessed as cell growth at 0.01 uM incubated for 48 hrs by sulforhodamine B assay relative to control; conditions: read-out: Activity
SNB-75 = assay: Cytotoxicity against human SNB75 cells assessed as cell growth at 0.01 uM incubated for 48 hrs by sulforhodamine B assay relative to control; conditions: SNB-75, 48 h, read-out: Activity
CAKI-1 = assay: Cytotoxicity against human Caki1 cells assessed as cell growth at 0.01 uM incubated for 48 hrs by sulforhodamine B assay relative to control; conditions: CAKI-1, 48 h, read-out: Activity
PC-3 = assay: Cytotoxicity against human PC3 cells assessed as cell growth at 0.01 uM incubated for 48 hrs by sulforhodamine B assay relative to control; conditions: PC-3, 48 h, read-out: Activity
MCF7 = assay: Cytotoxicity against human MCF7 cells assessed as cell growth at 0.01 uM incubated for 48 hrs by sulforhodamine B assay relative to control; conditions: MCF7, 48 h, read-out: Activity
MDA-MB-231 [2] = assay: Cytotoxicity against human MDA-MB-231 cells assessed as cell growth at 0.01 uM incubated for 48 hrs by sulforhodamine B assay relative to control; conditions: MDA-MB-231, 48 h, read-out: Activity
CCRF-CEM = assay: Cytotoxicity against human CCRF-CEM cells assessed as cell growth at 0.1 uM incubated for 48 hrs by sulforhodamine B assay relative to control; conditions: read-out: Activity
EKVX [3] = assay: Cytotoxicity against human EKVX cells assessed as cell growth at 0.1 uM incubated for 48 hrs by sulforhodamine B assay relative to control; conditions: read-out: Activity
M14 = assay: Cytotoxicity against human M14 cells assessed as cell growth at 0.1 uM incubated for 48 hrs by sulforhodamine B assay relative to control; conditions: M14, 48 h, read-out: Activity
IGROV-1 = assay: Cytotoxicity against human IGROV1 cells assessed as cell growth at 0.1 uM incubated for 48 hrs by sulforhodamine B assay relative to control; conditions: IGROV-1, 48 h, read-out: Activity
RXF 393 = assay: Cytotoxicity against human RXF393 cells assessed as cell growth at 0.1 uM incubated for 48 hrs by sulforhodamine B assay relative to control; conditions: RXF 393, 48 h, read-out: Activity
Hs-578T = assay: Cytotoxicity against human Hs 578T cells assessed as cell growth at 0.1 uM incubated for 48 hrs by sulforhodamine B assay relative to control; conditions: read-out: Activity
A549 [4] = assay: Cytotoxicity against human A549/ATCC cells assessed as cell growth at 1 uM incubated for 48 hrs by sulforhodamine B assay relative to control; conditions: A549, 48 h, read-out: Activity
HCT-116 = assay: Cytotoxicity against human HCT116 cells assessed as cell growth at 1 uM incubated for 48 hrs by sulforhodamine B assay relative to control; conditions: HCT-116, 48 h, read-out: Activity
SW-620 = assay: Cytotoxicity against human SW620 cells assessed as cell growth at 1 uM incubated for 48 hrs by sulforhodamine B assay relative to control; conditions: SW-620, 48 h, read-out: Activity
ACHN = assay: Cytotoxicity against human ACHN cells assessed as cell growth at 1 uM incubated for 48 hrs by sulforhodamine B assay relative to control; conditions: read-out: Activity
MDA-MB-231 [5] = assay: Cytotoxicity against human MDA-MB-231 cells assessed as cell growth at 1 uM incubated for 48 hrs by sulforhodamine B assay relative to control; conditions: MDA-MB-231, 48 h, read-out: Activity
HL-60(TB) = assay: Cytotoxicity against human HL-60(TB) cells assessed as cell growth at 10 uM incubated for 48 hrs by sulforhodamine B assay relative to control; conditions: HL-60, 48 h, read-out: Activity
SR = assay: Cytotoxicity against human SR cells assessed as cell growth at 10 uM incubated for 48 hrs by sulforhodamine B assay relative to control; conditions: read-out: Activity
A549 [6] = assay: Cytotoxicity against human A549/ATCC cells assessed as cell growth at 10 uM incubated for 48 hrs by sulforhodamine B assay relative to control; conditions: A549, 48 h, read-out: Activity
HOP-62 [7] = assay: Cytotoxicity against human HOP62 cells assessed as cell growth at 10 uM incubated for 48 hrs by sulforhodamine B assay relative to control; conditions: HOP-62, 48 h, read-out: Activity
NCI-H23 = assay: Cytotoxicity against human NCI-H23 cells assessed as cell growth at 10 uM incubated for 48 hrs by sulforhodamine B assay relative to control; conditions: NCI-H23, 48 h, read-out: Activity
SF-539 = assay: Cytotoxicity against human SF539 cells assessed as cell growth at 10 uM incubated for 48 hrs by sulforhodamine B assay relative to control; conditions: SF-539, 48 h, read-out: Activity
OVCAR-5 = assay: Cytotoxicity against human OVCAR5 cells assessed as cell growth at 10 uM incubated for 48 hrs by sulforhodamine B assay relative to control; conditions: OVCAR-5, 48 h, read-out: Activity
MDA-MB-468 = assay: Cytotoxicity against human MDA-MB-468 cells assessed as cell growth at 10 uM incubated for 48 hrs by sulforhodamine B assay relative to control; conditions: MDA-MB-468, 48 h, read-out: Activity
HOP-62 [8] = assay: Cytotoxicity against human HOP62 cells assessed as cell growth at 100 uM incubated for 48 hrs by sulforhodamine B assay relative to control; conditions: HOP-62, 48 h, read-out: Activity
NCI-H322M = assay: Cytotoxicity against human NCI-H322M cells assessed as cell growth at 100 uM incubated for 48 hrs by sulforhodamine B assay relative to control; conditions: read-out: Activity
HCC 2998 = assay: Cytotoxicity against human HCC2998 cells assessed as cell growth at 100 uM incubated for 48 hrs by sulforhodamine B assay relative to control; conditions: HCC 2998, 48 h, read-out: Activity
K562 = assay: Cytotoxicity against human K562 cells incubated for 48 hrs by sulforhodamine B assay; conditions: K562, 48 h
SK-MEL-2 = assay: Cytotoxicity against human SK-MEL-2 cells incubated for 48 hrs by sulforhodamine B assay; conditions: SK-MEL-2, 48 h
786-0 = assay: Cytotoxicity against human 786-0 cells incubated for 48 hrs by sulforhodamine B assay; conditions: 786-0, 48 h

Q: With `COc1ccc(-c2nocc2-c2cc(OC)c(OC)c(OC)c2)cc1` as the compound, how does the EC (Paracentrotus lividus) read?
A: 0.1 µM

Q: And the growth at 0.01 µM (EKVX [1])?
A: 83%

Q: And the growth at 0.01 µM (SNB-75)?
A: 74%

Q: And the growth at 0.01 µM (CAKI-1)?
A: 90%

Q: What about the growth at 0.01 µM (PC-3) of the same compound?
A: 99%

Q: What about the growth at 0.01 µM (MCF7) of the same compound?
A: 86%

Q: And the growth at 0.01 µM (MDA-MB-231 [2])?
A: 98%

Q: What about the growth at 0.1 µM (CCRF-CEM) of the same compound?
A: 90%

Q: And the growth at 0.1 µM (EKVX [3])?
A: 49%

Q: And the growth at 0.1 µM (M14)?
A: 41%

Q: What about the growth at 0.1 µM (IGROV-1) of the same compound?
A: 54%

Q: And the growth at 0.1 µM (RXF 393)?
A: 86%

Q: And the growth at 0.1 µM (Hs-578T)?
A: 77%

Q: What about the growth at 1 µM (A549 [4]) of the same compound?
A: 28%

Q: And the growth at 1 µM (HCT-116)?
A: 14%

Q: And the growth at 1 µM (SW-620)?
A: 21%

Q: What about the growth at 1 µM (ACHN) of the same compound?
A: 52%

Q: And the growth at 1 µM (MDA-MB-231 [5])?
A: 38%

Q: And the growth at 10 µM (HL-60(TB))?
A: -8%

Q: And the growth at 10 µM (SR)?
A: 22%

Q: And the growth at 10 µM (A549 [6])?
A: 29%

Q: What about the growth at 10 µM (HOP-62 [7]) of the same compound?
A: 35%

Q: What about the growth at 10 µM (NCI-H23) of the same compound?
A: 19%

Q: What about the growth at 10 µM (SF-539) of the same compound?
A: 2%

Q: And the growth at 10 µM (OVCAR-5)?
A: 39%

Q: What about the growth at 10 µM (MDA-MB-468) of the same compound?
A: 3%

Q: What about the growth at 100 µM (HOP-62 [8]) of the same compound?
A: 10%

Q: What about the growth at 100 µM (NCI-H322M) of the same compound?
A: 18%

Q: And the growth at 100 µM (HCC 2998)?
A: -47%

Q: And the GI50 (K562; read-out: GI50)?
A: 0.0471 µM

Q: What about the LC50 (50% lethal concentration) (K562; read-out: LC50) of the same compound?
A: > 100 µM

Q: And the TGI (K562; read-out: TGI)?
A: > 100 µM

Q: And the GI50 (K562; read-out: pGI50 (converted))?
A: 0.0468 µM

Q: What about the LC50 (50% lethal concentration) (K562; read-out: pLC50 (converted)) of the same compound?
A: > 100 µM

Q: And the TGI (K562; read-out: pTGI)?
A: > 100 µM

Q: What about the GI50 (SK-MEL-2; read-out: GI50) of the same compound?
A: 0.0664 µM

Q: What about the CC50 (SK-MEL-2; read-out: LC50 (the source's name)) of the same compound?
A: > 100 µM

Q: What about the TGI (SK-MEL-2; read-out: TGI) of the same compound?
A: 69.2 µM

Q: What about the GI50 (SK-MEL-2; read-out: pGI50 (converted)) of the same compound?
A: 0.0661 µM

Q: What about the CC50 (SK-MEL-2; read-out: pLC50 (the source's name) (converted)) of the same compound?
A: > 100 µM

Q: What about the TGI (SK-MEL-2; read-out: pTGI (converted)) of the same compound?
A: 69.2 µM

Q: What about the GI50 (786-0; read-out: GI50) of the same compound?
A: 0.174 µM

Q: And the LC50 (786-0; read-out: LC50)?
A: > 100 µM

Q: What about the TGI (786-0; read-out: TGI) of the same compound?
A: 38.6 µM

Q: And the GI50 (786-0; read-out: pGI50 (converted))?
A: 0.174 µM

Q: And the LC50 (786-0; read-out: pLC50 (converted))?
A: > 100 µM

Q: What about the TGI (786-0; read-out: pTGI (converted)) of the same compound?
A: 38.9 µM
